Key:
[1] = system: Trypanosoma brucei; assay: Antitrypanosomal activity against Trypanosoma brucei 427 bloodstream forms assessed as parasitic growth inhibition after 48 hrs by alamar blue assay; format: functional; conditions: Trypanosoma brucei, 427, 48 h
In short: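 Bloodstream-form strain 427 trypomastigotes cultured in HMI-9 with 10% FBS, penicillin and streptomycin at 37°C, 5% CO2. Seeded at 1 × 10^4 per well, serial compound dilutions from 20 mM DMSO stocks, triplicate. Growth read with Alamar Blue at 48 h; pentamidine run as positive control in each assay.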

[2] = Inhibition of Trypanosoma brucei methionyl tRNA synthetase preincubated for 15 mins followed by L-methionine substrate addition measured after 120 mins by ATP- depletion chemiluminescence assay
In short: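 Triplicate. Compound pre-incubated 15 min at room temperature with 50 nM TbMetRS, 200 µg/mL E. coli tRNA, 0.1 U/mL pyrophosphatase, 0.2 mM spermine, BSA, DTT, 25 mM HEPES-KOH pH 7.9, 10 mM MgCl2, 50 mM KCl, 2% DMSO. Started with 100 nM ATP and 32 µM L-methionine; after 120 min, Kinase-Glo luminescence read. IC50 from sigmoidal dose-response fit.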

[3] = system: Trypanosoma brucei; assay: Binding affinity to Trypanosoma brucei methionyl-tRNA synthetase assessed as change in melting temperature at 100 uM by SYPRO orange dye based thermal shift assay
In short: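 TbMetRS in 100 mM HEPES pH 7.5, 100 mM NaCl, 10 mM ATP-Mg with SYPRO Orange; compound at 100 µM final. Fluorescence measured in triplicate from 25 to 90 °C in 0.2 °C steps. Tm taken as the temperature of the first-derivative maximum.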

[4] = Cytotoxicity against human CRL-1855 cells assessed as cell viability after 48 hrs by alamar blue assay; format: toxicity, cell-based
In short: (§1)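 CRL-1855 cells grown in RPMI and HepG2 cells in DMEM/F-12, both with 10% FBS, penicillin and streptomycin. Plated at 5 × 10^3 per well with serial compound dilutions in quadruplicate for 48 h. Alamar Blue added for a further 4 h at 37 °C, 5% CO2. OD570–600 viability referenced to untreated cells.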

[5] = Cytotoxicity against human HepG2 cells assessed as cell viability after 48 hrs by alamar blue assay; format: toxicity, cell-based; in short: as §1
[6] = system: Trypanosoma brucei; assay: (§2) Inhibition of Trypanosoma brucei 427 recombinant full length N-terminal 6His-tagged methionyl tRNA synthetase expressed in Escherichia coli assessed as decrease in incorporation of [3H]L-methionine into tRNA at 10 uM preincubated for 15 mins followed by Escherichia coli tRNA addition measured after 120 mins by scintillation counting method
[7] = system: Trypanosoma brucei; assay: as §2, with “1” for “10”
[8] = Cmax in mouse at 50 mg/kg, administered through oral gavage by LC-MS analysis; format: ADME, organism-based; design: dose 50 mg/kg, route oral; conditions: in vivo
In short: (§3)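 Mice dosed by oral gavage at 50 mg/kg in 0.2 mL vehicle (7% tween80, 3% ethanol, 5% DMSO, 0.9% saline); plasma compound levels followed to give Cmax and AUC.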

[9] = Selectivity index, ratio of EC50 for human CRL-1855 cells to EC50 for Trypanosoma brucei 427 bloodstream forms; format: toxicity, cell-based; conditions: read-out: Ratio EC50
[10] = AUC in mouse at 50 mg/kg, administered through oral gavage by LC-MS analysis; format: ADME, organism-based; conditions: in vivo; in short: as §3

## Clc1cc(Cl)cc(CNC2CCCC(c3nc4cc(Cl)ccc4[nH]3)C2)c1 (stereo not given)
[1]
  EC50: 1950 nM
[2]
  IC50: 580 nM
[3]
  ΔTm: 12.6 °C

## Clc1cc(Cl)cc(CO[C@H]2CCCN(c3nc4nc(Cl)ccc4[nH]3)C2)c1
[1]
  EC50: 8800 nM
[2]
  IC50: 196 nM
[3]
  ΔTm: 7.5 °C

## O=C(Cc1cc(Cl)cc(Cl)c1)N1CCCC(c2nc3ccccc3[nH]2)C1 (stereo not given)
[1]
  EC50: > 5000 nM
[2]
  IC50: 288 nM
[3]
  ΔTm: 7.8 °C

## Clc1cc(Cl)cc(NCC2CCCN(c3nc4nc(Cl)ccc4[nH]3)C2)c1 (stereo not given)
[4]
  EC50 at 48 h: 15400 nM
[1]
  EC50: 343 nM
[2]
  IC50: < 50 nM
[5]
  EC50 at 48 h: 29200 nM
[3]
  ΔTm: 14.4 °C

## Clc1cc(Cl)cc(CNC2CCN(c3nc4nc(Cl)ccc4[nH]3)CC2)c1
[1]
  EC50: 13300 nM
[2]
  IC50: 4970 nM
[3]
  ΔTm: 5.8 °C

## Clc1cc(Cl)cc(CNC2CCCC(c3nc4nc(Cl)ccc4[nH]3)C2)c1 (stereo not given)
[4]
  EC50 at 48 h: 33100 nM
[1]
  EC50: 359 nM
[2]
  IC50: 124 nM
[5]
  EC50 at 48 h: 32300 nM
[3]
  ΔTm: 14.2 °C

## Clc1cc(Cl)cc(CCN2CCCC(c3nc4nc(Cl)ccc4[nH]3)C2)c1 (stereo not given)
[1]
  EC50: 3760 nM
[2]
  IC50: > 10000 nM
[3]
  ΔTm: 6 °C

## Clc1cc(Cl)cc(CNCCSc2nc3nc(Cl)ccc3[nH]2)c1
[1]
  EC50: 1400 nM
[2]
  IC50: 1050 nM

## Cc1cc2cc(C(=O)N3CCCC(c4nc5ccccc5[nH]4)C3)ccc2o1 (stereo not given)
[6]
  inhibition: 78%
[7]
  inhibition: 20%

## N=C(N)c1ccc(OCCCCCOc2ccc(C(=N)N)cc2)cc1 [PENTAMIDINE]
[1]
  EC50: 0.9 nM

## O=C(Nc1cc(Cl)cc(Cl)c1)[C@H]1CCCN(c2nc3nc(Cl)ccc3[nH]2)C1
[1]
  EC50: > 20000 nM
[2]
  IC50: > 10000 nM
[3]
  ΔTm: 2.6 °C

## O=C(Cc1cc(Cl)cc(Cl)c1)N1CCCC(c2nc3c(Cl)cccc3[nH]2)C1 (stereo not given)
[1]
  EC50: 8810 nM
[2]
  IC50: 926 nM
[3]
  ΔTm: 7.4 °C

## Clc1cc(Cl)cc(CN[C@H]2CCCN(c3nc4nc(Cl)ccc4[nH]3)C2)c1
[4]
  EC50 at 48 h: 29300 nM
[1]
  EC50: 39 nM
[8]
  Cmax: 37.6 µM
[2]
  IC50: < 50 nM
[9]
  selectivity ratio: 751
[10]
  AUC: 104 µM·h
[5]
  EC50 at 48 h: 49000 nM
[3]
  ΔTm: 19 °C

## Clc1cc(Cl)cc(CN[C@@H]2CCN(c3nc4ccc(Cl)nc4[nH]3)C2)c1
[1]
  EC50: 9010 nM
[2]
  IC50: 696 nM
[3]
  ΔTm: 7.2 °C

## Clc1cc(Cl)cc(CNC2CCCCN(c3nc4nc(Cl)ccc4[nH]3)C2)c1 (stereo not given)
[1]
  EC50: 1810 nM
[2]
  IC50: 682 nM
[3]
  ΔTm: 6.8 °C

## Clc1cc(Cl)cc(CN[C@@H]2CCCN(c3nc4nc(Cl)ccc4[nH]3)C2)c1
[1]
  EC50: 999 nM
[2]
  IC50: 192 nM
[3]
  ΔTm: 13.1 °C

## Clc1cc(Cl)cc(CNCCCc2nc3ccc(Cl)nc3[nH]2)c1
[4]
  EC50 at 48 h: 45700 nM
[1]
  EC50: 307 nM
[2]
  IC50: < 50 nM
[5]
  EC50 at 48 h: 45600 nM
[3]
  ΔTm: 12.8 °C

## CCN(CC)CCCC(C)Nc1c2ccc(Cl)cc2nc2ccc(OC)cc12 (stereo not given) [QUINACRINE]
[4]
  EC50 at 48 h: 2120 nM
[5]
  EC50 at 48 h: 11900 nM

## Clc1cc(Cl)cc(CNCCCc2nc3ccc(Cl)cc3[nH]2)c1
[1]
  EC50: 2150 nM
[2]
  IC50: 243 nM
[3]
  ΔTm: 10.8 °C

## Clc1cc(Cl)cc(CN[C@@H]2CCC[C@H](c3nc4nc(Cl)ccc4[nH]3)C2)c1
[1]
  EC50: 580 nM
[2]
  IC50: 106 nM
[3]
  ΔTm: 13.1 °C

## Clc1cc(Cl)cc(CN[C@H]2CCN(c3nc4ccc(Cl)nc4[nH]3)C2)c1
[1]
  EC50: 1540 nM
[2]
  IC50: < 50 nM
[3]
  ΔTm: 11.4 °C

## O=C(N[C@H]1CCCN(c2nc3nc(Cl)ccc3[nH]2)C1)c1cc(Cl)cc(Cl)c1
[1]
  EC50: > 20000 nM
[2]
  IC50: > 10000 nM
[3]
  ΔTm: 0 °C

## Clc1cc(Cl)cc(CNC2CN(c3nc4nc(Cl)ccc4[nH]3)C2)c1
[1]
  EC50: 15300 nM
[2]
  IC50: 2170 nM
[3]
  ΔTm: 6.4 °C

## O=C(Cc1cc(Cl)cc(Cl)c1)N1CCCC(c2nc3cc(Cl)ccc3[nH]2)C1 (stereo not given)
[4]
  EC50 at 48 h: 22800 nM
[1]
  EC50: 1400 nM
[2]
  IC50: 60 nM
[5]
  EC50 at 48 h: 35400 nM
[3]
  ΔTm: 7.2 °C

## Clc1cc(Cl)cc(CNC2CCCN(c3nc4nc(Cl)ccc4[nH]3)C2)c1 (stereo not given)
[4]
  EC50 at 48 h: 46200 nM
[1]
  EC50: 82 nM
[2]
  IC50: < 50 nM
[5]
  EC50 at 48 h: > 50000 nM
[3]
  ΔTm: 18.4 °C
